Our source for the IC50, inhibition and Activity values is ChEMBL document CHEMBL4229502, “Asperidines A-C, pyrrolidine and piperidine derivatives from the soil-derived fungus Aspergillus sclerotiorum PSU-RSPG178” (Bioorg Med Chem, 2018).

Calls of active or inactive are those of the source. No cut-off for these calls is given here.

The subject of one data set is Vero. Nature of the data set: Cytotoxicity against African green monkey Vero cells by GFP-based assay. As to conditions: Chlorocebus sabaeus. The data set is classed as cell-based. The procedure, abridged:
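Vero cell assay run in triplicate following a previously published method, with ellipticine as reference drug; IC50 reported.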

The target of data set [1] is Cystic fibrosis transmembrane conductance regulator (Homo sapiens, UniProt P13569). Nature of the data set: Inhibition of CFTR-mediated forskolin-induced chloride secretion in human T84 cells after 15 mins by short-circuit current analysis. Format: cell-based. In a few lines:
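T84 monolayers grown on 1 cm² porous inserts (500,000 cells/insert) until TEER > 1000 Ω·cm², then mounted in Ussing chambers. Symmetrical Krebs solution (pH 7.3, 10 mM glucose) was gassed with 95% O2/5% CO2 at 37 °C. Chloride secretion was stimulated with 20 µM forskolin, then compound added apically at varied concentrations. Short-circuit current recorded; IC50 from Hill equation.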

Data set [2] has as its system Caco-2. Nature of the data set: Antioxidant activity in human Caco2 cells assessed as decrease in H2O2-induced reactive oxygen species level after 24 hrs by DCFH-DA dye-based fluorescence assay. The data set is classed as functional, cell-based. The procedure, abridged: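 Caco-2 cells (ATCC, passages 2–22, DMEM/F-12 with 10% FBS) were treated 24 h at 12.5–100 µM. They were loaded with 10 µM DCFH-DA for 1 h at 37 °C in the dark, then exposed to 0.5 mM H2O2 for 30 min and washed twice. Fluorescence was read at ex 495/em 527 nm. Means ± S.E.M., n = 3, vs H2O2-exposed control cells.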

Data set [3] has as its system Caco-2. Kind of data set: Antioxidant activity in human Caco2 cells assessed as decrease in reactive oxygen species level after 24 hrs by DCFH-DA dye-based fluorescence assay. The data set is classed as functional, cell-based. In a few lines: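 Caco-2 cells (ATCC, passages 2–22, DMEM/F-12 with 10% FBS) were exposed 24 h at 12.5–100 µM. They were then loaded with 10 µM DCFH-DA for 1 h at 37 °C in the dark and incubated 30 min without H2O2. Fluorescence was read at ex 495/em 527 nm. Means ± S.E.M., n = 3, vs untreated control cells.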

Data set [4] addresses T1, 3-hydroxy-3-methylglutaryl-coenzyme A reductase (Homo sapiens) (UniProt P04035).
T1 sequence (whole entry): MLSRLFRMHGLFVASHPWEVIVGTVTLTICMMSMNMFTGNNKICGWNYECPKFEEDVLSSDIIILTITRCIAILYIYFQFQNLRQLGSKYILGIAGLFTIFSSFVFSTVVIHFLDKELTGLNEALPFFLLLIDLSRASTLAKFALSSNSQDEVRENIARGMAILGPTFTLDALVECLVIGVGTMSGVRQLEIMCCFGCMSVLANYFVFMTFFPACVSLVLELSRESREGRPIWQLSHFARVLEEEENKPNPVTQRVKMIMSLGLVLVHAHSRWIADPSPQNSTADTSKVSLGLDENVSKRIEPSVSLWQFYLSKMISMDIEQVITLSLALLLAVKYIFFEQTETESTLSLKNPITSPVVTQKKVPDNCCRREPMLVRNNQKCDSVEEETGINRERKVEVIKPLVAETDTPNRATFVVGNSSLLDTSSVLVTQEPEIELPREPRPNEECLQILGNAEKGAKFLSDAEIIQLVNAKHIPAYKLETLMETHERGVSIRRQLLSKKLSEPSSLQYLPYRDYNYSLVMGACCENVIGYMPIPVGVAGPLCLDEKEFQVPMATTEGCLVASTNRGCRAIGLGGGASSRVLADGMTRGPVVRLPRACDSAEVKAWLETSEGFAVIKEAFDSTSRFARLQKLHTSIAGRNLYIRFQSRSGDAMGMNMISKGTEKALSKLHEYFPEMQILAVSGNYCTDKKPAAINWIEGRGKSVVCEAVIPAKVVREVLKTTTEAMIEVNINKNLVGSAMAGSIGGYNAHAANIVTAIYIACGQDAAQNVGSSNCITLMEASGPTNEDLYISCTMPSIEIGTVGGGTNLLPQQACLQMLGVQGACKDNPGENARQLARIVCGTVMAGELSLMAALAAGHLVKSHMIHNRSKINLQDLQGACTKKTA
Kind of data set: Inhibition of human HMG-CoA reductase catalytic domain at 200 uM using HMG-CoA as substrate measured every 20 secs for 10 mins relative to control. The procedure, abridged: (§1)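 Cell-free kit assay: human HMGR catalytic domain added to buffer with NADPH and HMG-CoA to start the reaction at 37 °C. NADPH oxidation followed as A340 every 20 s for 10 min. Results expressed as percent inhibition of untreated control, n = 3.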

For data set [5], the system named is Caco-2. Kind of data set: Cytotoxicity against human Caco2 cells assessed as decrease in cell viability at 12.5 to 100 uM after 24 hrs by MTT assay. The data set is classed as cell-based. As to conditions: caco-2, 24 h. In a few lines: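 Caco-2 cells (ATCC, passages 2–22, DMEM/F-12 with 10% FBS) were plated at 2.5 × 10^4 cells/well for 24 h, then exposed to 12.5, 25, 50, 75 and 100 µM for 24 h. After washing, cells got 5 mg/mL MTT for 4 h, crystals were dissolved in DMSO and A570 read. Viability is % of control, means ± S.E.M., n = 5.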
A general note: Tetrazolium dyes change colour on reduction, which living cells bring about.

The target of data set [6] is T1, 3-hydroxy-3-methylglutaryl-coenzyme A reductase (Homo sapiens). Kind of data set: Inhibition of human HMG-CoA reductase catalytic domain at 1 uM using HMG-CoA as substrate measured every 20 secs for 10 mins relative to control. The procedure, abridged:
as §1

As a reminder, the IC50 is the midpoint of a concentration-inhibition curve. Consider `Cc1c2ccncc2c(C)c2c1[nH]c1ccccc12` [ELLIPTECINE], for which the concentration for half-maximal inhibition (IC50) in the data set with Vero came out at 4.06 µM.
Broadly, the inhibition is the share of the control response that was lost under treatment. As to `CCCCCCCC[C@@H]1CC[C@H](O)[C@H](Cc2ccccc2)N1C`, the inhibition entry in data set [1] was “Dose-dependent effect”; in data set [4], 29%. This molecule had a concentration for half-maximal inhibition (IC50) in the data set on Vero of 51.5 µM. The Activity result is “Dose-dependent effect” with Caco-2 [2], “Dose-dependent effect” in the data set on Caco-2 [3] and “Non-Toxic” in the data set on Caco-2 [5].
For the molecule `CCCCCCCCC[C@@H]1C[C@H](O)[C@H]2C[N@]1O[C@@H]2c1ccccc1`, the half-maximal inhibitory concentration (IC50) in data set [1] was found to be 58.6 µM. Moreover, the Activity entry in the data set with Vero is “Non-Toxic”; with Caco-2 [2] it was “Dose-dependent effect”; with Caco-2 [3], “Dose-dependent effect”; with Caco-2 [5], “Non-Toxic”. For the same molecule, the inhibition entry in data set [4] was “inactive”.
As to `CC[C@H](C)C(=O)O[C@H]1C[C@H](O)C=C2C=C[C@H](C)[C@H](CC[C@@H](O)C[C@@H](O)CC(=O)O)[C@H]21`, the inhibition in data set [6] stood at 86%.
